Here are results for 45 compounds from ChEMBL document CHEMBL1138736, “Imidazoquinoxaline Src-family kinase p56Lck inhibitors: SAR, QSAR, and the discovery of (S)-N-(2-chloro-6-methylphenyl)-2-(3-methyl-1-piperazinyl)imidazo- [1,5-a]pyrido[3,2-e]pyrazin-6-amine (BMS-279700) as a potent and orally active inhibitor with excellent in vivo antiinflammatory activity” (J Med Chem, 2004).

Structures are written as SMILES. Bounds are passed on as bounds.

The term IC50 denotes the concentration that inhibits the measured activity by half.

A short description of assay [1]: Inhibition of Human PBL (T cell) proliferation. The class given is functional. Conditions: Homo sapiens. Put shortly:
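Normal human peripheral blood T cells are added with test compound and anti-CD28 (E.3) antibody to wells precoated with anti-CD3 mAb (G19-4). After 3 days [3H]-thymidine is added, and after further incubation the cells are harvested and incorporation is counted by scintillation.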

Assay [2] can be described thus: Inhibition of recombinant p56 Lck tyrosine kinase expressed in insect cells. Put shortly:
(§1)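 His-tagged recombinant Lck made in insect cells by baculovirus and purified on nickel affinity resin. Kinase buffer is 20 mM MOPS pH 7 with 10 mM MgCl2, and the test compound is present. It is stopped after 10 min with TCA/pyrophosphate then BSA. Enolase is precipitated at 4 °C, filtered and counted by scintillation.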

Assay [3] is described as follows: Binding affinity for recombinant p56 Lck tyrosine kinase expressed in insect cells. Put shortly:
as §1

Take `Cc1cccc(Cl)c1Nc1nc2ccc(N3CCN(CCN(C)C)CC3)nc2n2cncc12`: the IC50 in assay [1] is 0.25 µM; in assay [2], 0.002 µM.

As for `Cc1cccc(Cl)c1Nc1nc2ccc(NCCO)nc2n2cncc12`, the IC50 amounted to 0.49 µM in assay [1] and 0.003 µM in assay [2].

Take `Cc1cccc(Cl)c1Nc1nc2cnc(N3C[C@@H](C)N[C@@H](C)C3)cc2n2cncc12`: in assay [2], the IC50 is 0.029 µM.

Turning to `COc1ccc2c(c1)nc(Nc1c(C)cccc1Cl)c1cncn12`, in assay [1], half-maximal inhibition (IC50) required 2.6 µM.

Take `Cc1cccc(C)c1Nc1nc2ccc(N3CCNCC3)nc2n2cncc12`: the figures for the IC50 in assay [1] and in assay [2] were 0.23 µM and 0.001 µM, respectively.

On to `Cc1cccc(Cl)c1Nc1nc2ccc(N(C)CCN(C)C)nc2n2cncc12`, for which, in assay [2], the IC50 was 0.071 µM.

As to `Cc1cccc(Cl)c1Nc1nc2ccc(N3CCN[C@H](CO)C3)nc2n2cncc12`, the IC50 in assay [1] came to 0.18 µM; in assay [2] it was 0.003 µM.

Regarding `Cc1cccc(Cl)c1Nc1nc2ccc(N3CCN(C)CC3)nc2n2cncc12`, the IC50 was 0.4 µM in assay [1] and 0.001 µM in assay [2].

As for `Cc1cccc(Cl)c1Nc1nc2ccc(N3CCCNCC3)nc2n2cncc12`, the IC50 in assay [1] is 0.54 µM; in assay [2], 0.006 µM.

Consider `Cc1cccc(Cl)c1Nc1nc2ccc(N3CCN[C@H](C)C3)nc2n2cncc12`, for which the IC50 in assay [1] amounted to 0.24 µM; in assay [2], 0.002 µM.

Turning to `Cc1cccc(Cl)c1Nc1nc2ccc(N3C[C@@H](O)[C@H](O)C3)nc2n2cncc12`, the values for the IC50 in assay [1] and in assay [2] were 0.44 µM and 0.005 µM, respectively.

In turn, `COc1cc2c(cc1NCCN(C)C)nc(Nc1c(C)cccc1Cl)c1cncn12` returned an IC50 in assay [1] of 0.194 µM.

`Cc1cccc(Cl)c1Nc1nc2ccc(N(C)C[C@H](O)CO)nc2n2cncc12`: the IC50 in assay [1] came to 0.63 µM; in assay [2], 0.013 µM.

As to `Cc1cccc(Cl)c1Nc1nc2ncccc2n2cncc12`, the IC50 in assay [2] amounted to 0.09 µM.

In the case of `Cc1cccc(Cl)c1Nc1nc2ccc(N3CC[C@@H](O)C3)nc2n2cncc12`, the IC50 turned out to be 0.73 µM in assay [1] and 0.008 µM in assay [2].

`CCN(CC)c1ccc2nc(Nc3c(C)cccc3Cl)c3cncn3c2n1`: the values for the IC50 in assay [1] and in assay [2] were 2.1 µM and 0.002 µM, respectively.

As to `Cc1cccc(Cl)c1Nc1nc2cc(N(C)CCN(C)C)ncc2n2cncc12`, in assay [2], the IC50 turned out to be 0.24 µM.

As to `Cc1cccc(Cl)c1Nc1nc2cc(N3CCNCC3)ncc2n2cncc12`, the IC50 in assay [2] was found to be 0.163 µM.

As for `Cc1cccc(Cl)c1Nc1nc2ccc(N3CC[C@H](O)C3)nc2n2cncc12`, the IC50 in assay [1] was 0.34 µM; in assay [2], 0.004 µM.

On to `Cc1cccc(Cl)c1Nc1nc2cc(N(C)CCN3CCOCC3)ncc2n2cncc12`, for which the IC50 in assay [2] was determined as 0.103 µM.

Take `Cc1cccc(Cl)c1NC1=NC2N=CN(C)C2n2c1cnc2C` (configuration not stated): in assay [2], the IC50 is more than 0.78 µM.

For `Cc1cccc(Cl)c1Nc1nc2ccc(N(C)C)nc2n2cncc12`, the values for the IC50 in assay [1] and in assay [2] were 1.2 µM and 0.001 µM, respectively. Also, the Log IC50 in assay [3] turned out to be 3 µM.

In the case of `Cc1cccc(Cl)c1Nc1nc2cnccc2n2cncc12`, the IC50 in assay [2] was 0.077 µM.

For `Cc1cccc(Cl)c1Nc1nc2ccc(N3C[C@@H](C)N[C@@H](C)C3)nc2n2cncc12`, the IC50 was determined as 0.4 µM in assay [1] and 0.002 µM in assay [2].

In the case of `Cc1cccc(Cl)c1Nc1nc2ccc(N(C)CCO)nc2n2cncc12`, the IC50 in assay [1] was 0.62 µM; in assay [2], 0.003 µM.

As to `Cc1cccc(Cl)c1Nc1nc2ccc(N(C)C[C@@H](O)CO)nc2n2cncc12`, the IC50 was determined as 0.3 µM in assay [1] and 0.007 µM in assay [2].

For `Cc1cccc(Cl)c1Nc1nc2ccc(N3CCCCC3)nc2n2cncc12`, the IC50 in assay [2] is 0.007 µM.

Take `Cc1cccc(Cl)c1Nc1nc2ccc(N3CC[C@@H](N)C3)nc2n2cncc12`: the IC50 in assay [1] is 0.31 µM; in assay [2] it was 0.007 µM.

Regarding `COc1ccc2nc(Nc3c(C)cccc3Cl)c3cncn3c2n1`, the IC50 came out at 1.8 µM in assay [1] and 0.019 µM in assay [2].

Take `Cc1cccc(Cl)c1Nc1nc2ccc(N3C[C@H](O)[C@@H](O)C3)nc2n2cncc12`: the IC50 in assay [1] is more than 2 µM; in assay [2], 0.013 µM.

For `Cc1cccc(Cl)c1Nc1nc2ccc(N3CCN(CCO)CC3)nc2n2cncc12`, the IC50 in assay [1] was 0.24 µM; in assay [2], 0.009 µM.

For the compound `Cc1cccc(C)c1Nc1nc2ncccc2n2cncc12`, in assay [2], the IC50 came out at 0.15 µM.

Consider `Cc1cccc(Cl)c1Nc1nc2ccc(N(CCO)CCO)nc2n2cncc12`, for which the IC50 came to 0.62 µM in assay [1] and 0.004 µM in assay [2].

`COc1cc2nc(Nc3c(C)cccc3Cl)c3cncn3c2cc1OC` showed an IC50 in assay [1] of 0.67 µM.

Turning to `CC1=NN(C)C2C1N=C(Nc1c(C)cccc1Cl)c1cnc(C)n12` (configuration not stated), the IC50 in assay [2] is more than 0.78 µM.

As to `Cc1cccc(Cl)c1Nc1nc2ccc(Cl)nc2n2cncc12`, the IC50 in assay [2] is 0.025 µM.

Regarding `COc1ncc2c(n1)nc(Nc1c(C)cccc1Cl)c1cncn12`, the IC50 in assay [2] was more than 0.78 µM.

As for `Cc1cccc(Cl)c1Nc1nc2ccncc2n2cncc12`, the IC50 in assay [2] came to 1.4 µM.

For the compound `Cc1cccc(Cl)c1Nc1nc2ccc(-n3ccnc3)nc2n2cncc12`, the IC50 amounted to 0.47 µM in assay [1] and 0.005 µM in assay [2].

With `Cc1cccc(Cl)c1Nc1nc2ccc(N3CCOCC3)nc2n2cncc12`, the values for the IC50 in assay [1] and in assay [2] were 1.9 µM and 0.001 µM, respectively.

In the case of `Cc1cccc(Cl)c1Nc1nc2cccnc2n2cncc12`, the IC50 in assay [2] was found to be 0.03 µM.

Turning to `Cc1cccc(Cl)c1Nc1nc2ccccc2n2cncc12`, the IC50 in assay [1] turned out to be 5 µM; in assay [2], 0.009 µM.

`Brc1ccccc1Nc1nc2ccccc2n2cncc12`: the IC50 in assay [1] amounted to 17 µM.

With `Cc1cccc(Cl)c1Nc1nc2ccc(N3CC[C@H](N)C3)nc2n2cncc12`, the IC50 in assay [1] was found to be 0.37 µM; in assay [2], 0.006 µM.

Take `Cc1cccc(Cl)c1Nc1nc2ccc(N3CCN[C@@H](CO)C3)nc2n2cncc12`: the IC50 in assay [1] came to 0.27 µM; in assay [2], 0.005 µM.
